Assay results as given in ChEMBL document CHEMBL1126792, “Structure-activity relationships of beta-D-(2S,5R)- and alpha-D-(2S,5S)-1,3-oxathiolanyl nucleosides as potential anti-HIV agents” (J Med Chem, 1993).

Key:
[1] = test system: Human immunodeficiency virus 1; test: Concentration required for antiviral activity in PBMC (human peripheral blood mononuclear cells) infected with HIV-1 strain LAV; format: functional, organism-based
How it was run: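 Human PBM cells infected with HIV-1 strain LAV. EC50 is the concentration giving 50% inhibition of virus production, measured as reverse transcriptase (RT) levels in culture supernatant. Values are the mean of triplicates, calculated by the median method.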

[2] = test system: Human immunodeficiency virus 1; test: Inhibition of cell growth against HIV-1 infected PBM (Human peripheral blood mononuclear) cells; format: functional, organism-based
How it was run: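 Growth of human PBM cells measured in cytotoxicity assay; IC50 = concentration giving 50% inhibition of cell growth; mean of triplicate values, calculated by the median method.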

Vero = test: Inhibition of cell growth in vero cells; format: functional, cell-based; conditions: Chlorocebus sabaeus
How it was run: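 Vero cell cytotoxicity assay; IC50 = concentration giving 50% inhibition of cell growth; mean of triplicate values, calculated by the median method.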

[3] = Human immunodeficiency virus 1, PBMC

SMILES: Nc1ccn([C@H]2CO[C@@H](CO)O2)c(=O)n1
- EC50 [1, 3]: 0.016 µM

SMILES: Cc1cn([C@@H]2CS[C@@H](CO)O2)c(=O)[nH]c1=O
- IC50 [2]: > 100 µM
- EC50 [1, 3]: > 100 µM
- IC50 (Vero): > 100 µM

SMILES: Cc1cn([C@H]2CS[C@@H](CO)O2)c(=O)nc1N
- IC50 [2]: > 100 µM
- EC50 [1, 3]: 0.172 µM
- IC50 (Vero): > 100 µM

SMILES: CNc1ncnc2c1ncn2[C@@H]1CS[C@@H](CO)O1
- IC50 [2]: > 100 µM
- EC50 [1, 3]: 11.7 µM
- IC50 (Vero): > 100 µM

SMILES: Cc1cn([C@@H]2CS[C@@H](CO)O2)c(=O)nc1N
- IC50 [2]: > 100 µM
- EC50 [1, 3]: > 100 µM
- IC50 (Vero): > 100 µM

SMILES: O=c1[nH]c(=O)n([C@H]2CS[C@@H](CO)O2)cc1Br
- IC50 [2]: > 100 µM
- EC50 [1, 3]: > 100 µM
- IC50 (Vero): > 100 µM

SMILES: Nc1nc(Cl)c2ncn([C@@H]3CS[C@@H](CO)O3)c2n1
- IC50 [2]: > 100 µM
- EC50 [1, 3]: 5.6 µM
- IC50 (Vero): > 100 µM

SMILES: Nc1nc(=O)n([C@H]2CS[C@@H](CO)O2)cc1I
- IC50 [2]: > 100 µM
- EC50 [1, 3]: 1.9 µM
- IC50 (Vero): > 100 µM

SMILES: Nc1ncnc2c1ncn2[C@H]1CS[C@@H](CO)O1
- IC50 [2]: > 100 µM
- EC50 [1, 3]: 0.28 µM
- IC50 (Vero): > 100 µM

SMILES: O=c1[nH]c(=O)n([C@@H]2CS[C@@H](CO)O2)cc1Cl
- IC50 [2]: > 100 µM
- EC50 [1, 3]: > 100 µM
- IC50 (Vero): > 100 µM

SMILES: O=c1ccn([C@H]2CS[C@@H](CO)O2)c(=O)[nH]1
- IC50 [2]: > 100 µM
- EC50 [1, 3]: 94.7 µM
- IC50 (Vero): > 100 µM

SMILES: O=c1[nH]c(=O)n([C@H]2CS[C@@H](CO)O2)cc1I
- IC50 [2]: > 100 µM
- EC50 [1, 3]: 29.3 µM
- IC50 (Vero): > 100 µM

SMILES: Nc1nc2c(ncn2[C@H]2CO[C@@H](CO)O2)c(=O)[nH]1
- EC50 [1, 3]: 0.03 µM

SMILES: Nc1nc(O)c2ncn([C@H]3CS[C@@H](CO)O3)c2n1
- IC50 [2]: > 100 µM
- EC50 [1, 3]: 0.83 µM
- IC50 (Vero): > 100 µM

SMILES: Nc1nc(O)c2ncn([C@@H]3CS[C@@H](CO)O3)c2n1
- IC50 [2]: > 100 µM
- EC50 [1, 3]: 7.62 µM
- IC50 (Vero): 63.6 µM

SMILES: OC[C@H]1O[C@H](n2cnc3c(Cl)ncnc32)CS1
- IC50 [2]: > 100 µM
- EC50 [1, 3]: 2.7 µM
- IC50 (Vero): 86.1 µM

SMILES: O=c1[nH]c(=O)n([C@@H]2CS[C@@H](CO)O2)cc1Br
- IC50 [2]: > 100 µM
- EC50 [1, 3]: > 100 µM
- IC50 (Vero): > 100 µM

SMILES: O=c1[nH]c(=O)n([C@H]2CS[C@@H](CO)O2)cc1F
- IC50 [2]: > 100 µM
- EC50 [1, 3]: 6.3 µM
- IC50 (Vero): > 100 µM

SMILES: CNc1ncnc2c1ncn2[C@H]1CS[C@@H](CO)O1
- IC50 [2]: > 100 µM
- EC50 [1, 3]: 1.1 µM
- IC50 (Vero): > 100 µM

SMILES: Nc1nc(F)nc2c1ncn2[C@@H]1CS[C@@H](CO)O1
- IC50 [2]: > 100 µM
- EC50 [1, 3]: 61.9 µM
- IC50 (Vero): 45.4 µM

SMILES: Nc1ncnc2c1ncn2[C@@H]1CS[C@@H](CO)O1
- IC50 [2]: > 100 µM
- EC50 [1, 3]: 11.9 µM
- IC50 (Vero): > 100 µM

SMILES: Nc1ccn([C@@H]2CS[C@@H](CO)O2)c(=O)n1
- IC50 [2]: > 100 µM
- EC50 [1, 3]: > 100 µM
- IC50 (Vero): > 100 µM

SMILES: Nc1nc(=O)n([C@@H]2CS[C@@H](CO)O2)cc1Cl
- IC50 [2]: > 100 µM
- EC50 [1, 3]: > 100 µM
- IC50 (Vero): 31.2 µM

SMILES: OC[C@H]1O[C@@H](n2cnc3c(O)ncnc32)CS1
- IC50 [2]: > 100 µM
- EC50 [1, 3]: 0.05 µM
- IC50 (Vero): > 100 µM

SMILES: Nc1nc(=O)n([C@H]2CS[C@@H](CO)O2)cc1Br
- IC50 [2]: > 100 µM
- EC50 [1, 3]: 0.012 µM
- IC50 (Vero): > 100 µM

SMILES: O=c1[nH]c(=O)n([C@@H]2CS[C@@H](CO)O2)cc1I
- IC50 [2]: > 100 µM
- EC50 [1, 3]: 112 µM
- IC50 (Vero): > 100 µM

SMILES: Nc1nc(=O)n([C@@H]2CS[C@@H](CO)O2)cc1I
- IC50 [2]: > 100 µM
- EC50 [1, 3]: 0.28 µM
- IC50 (Vero): > 100 µM

SMILES: Nc1nc(=O)n([C@@H]2CS[C@@H](CO)O2)cc1Br
- IC50 [2]: > 100 µM
- EC50 [1, 3]: > 100 µM
- IC50 (Vero): > 100 µM

SMILES: Cc1cn([C@H]2CS[C@@H](CO)O2)c(=O)[nH]c1=O
- IC50 [2]: > 100 µM
- EC50 [1, 3]: 11.6 µM
- IC50 (Vero): > 100 µM

SMILES: Nc1nc(=O)n([C@H]2CS[C@@H](CO)O2)cc1F
- IC50 [2]: > 100 µM
- EC50 [1, 3]: 0.38 µM
- IC50 (Vero): > 100 µM

SMILES: OC[C@H]1O[C@@H](n2cnc3c(Cl)ncnc32)CS1
- IC50 [2]: > 100 µM
- EC50 [1, 3]: 0.48 µM
- IC50 (Vero): 46.5 µM

SMILES: Nc1nc(F)nc2c1ncn2[C@H]1CS[C@@H](CO)O1
- IC50 [2]: > 100 µM
- EC50 [1, 3]: 2.8 µM
- IC50 (Vero): 5.6 µM

SMILES: Nc1nc(=O)n([C@H]2CS[C@@H](CO)O2)cc1Cl
- IC50 [2]: > 100 µM
- EC50 [1, 3]: 0.28 µM
- IC50 (Vero): > 100 µM

SMILES: Nc1nc(=O)n([C@@H]2CS[C@@H](CO)O2)cc1F
- IC50 [2]: > 100 µM
- EC50 [1, 3]: 77.5 µM
- IC50 (Vero): > 100 µM

SMILES: OC[C@H]1O[C@H](n2cnc3c(O)ncnc32)CS1
- IC50 [2]: > 100 µM
- EC50 [1, 3]: > 100 µM
- IC50 (Vero): > 100 µM

SMILES: O=c1[nH]c(=O)n([C@H]2CS[C@@H](CO)O2)cc1Cl
- IC50 [2]: > 100 µM
- EC50 [1, 3]: 30.4 µM
- IC50 (Vero): > 100 µM

SMILES: Nc1nc(Cl)c2ncn([C@H]3CS[C@@H](CO)O3)c2n1 (racemic)
- IC50 [2]: > 100 µM
- EC50 [1, 3]: 0.52 µM
- IC50 (Vero): > 100 µM

SMILES: Nc1ccn([C@@H]2CS[C@H](CO)O2)c(=O)n1 [LAMIVUDINE]
- IC50 [2]: > 100 µM
- EC50 ([1]; pbmc): 0.0018 µM
- IC50 (Vero): > 100 µM

SMILES: Cc1cn([C@H]2C[C@H](N=[N+]=[N-])[C@@H](CO)O2)c(=O)[nH]c1=O [ZIDOVUDINE]
- IC50 [2]: > 100 µM
- EC50 [1, 3]: 0.004 µM
- IC50 (Vero): > 100 µM
